Measured values published in ChEMBL document CHEMBL5303300, “EUbOPEN Chemogenomics Library - Multiplex” (2023).
“And” between values parts separate entries of the source, which are not always exact repeats. Equal entries are not always repeated. *1 amine or outer side, *2 acyl side, *3 side chain or, on linkers, in order; H or OH if unused. Where a SMILES comes first, the peptide text is derived from it. Bridges are numbered along the chain shown (N, C = ends). Roman numbers before positions name the chains, in order. [ ]: non-standard residue; d: D form. Hexamethylenediamine = C(CCCN[*:2])CCN[*:1]; Dip = N[C@H](C(=O)O)C(c1ccccc1)c1ccccc1; Chg = N[C@H](C(=O)O)C1CCCCC1; NMeA = CN[C@@H](C)C(=O)O

Test system: Fibroblast
Assay: Multiplex assay against human fibroblast
Format: toxicity, cell-based
Details: number of replicates 2
Outline: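 Four dyes were applied at seeding to live cells: Hoechst33342, BioTracker Green Microtubule Cytoskeleton Dye, MitoTracker Red and Annexin V Alexa Fluor 680. Imaging after compound addition used a CQ1 microscope at 37°C and 5% CO2. CellPathfinder machine-learning gating then sorted cells into Hoechst high-intensity objects or normal cells, normal cells into healthy, pyknosed or fragmented nuclei, and pyknosed cells into mitotic or apoptotic, with tubulin, mitochondrial-mass and membrane-permeability phenotypes given as per cents of healthy-nucleus cells.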

[1] = 12 h, 1 µM, compound concentration 1 uM
[2] = 12 h, 10 µM, compound concentration 10 uM
[3] = 24 h, 1 µM, compound concentration 1 uM
[4] = 24 h, 10 µM, compound concentration 10 uM
[5] = 48 h, 1 µM, compound concentration 1 uM
[6] = 48 h, 10 µM, compound concentration 10 uM

CN[C@@H](C)C(=O)N[C@H](C(=O)N1CCC[C@H]1C(=O)N[C@H](C(=O)NCCCCCCNC(=O)[C@@H](NC(=O)[C@@H]1CCCN1C(=O)[C@@H](NC(=O)[C@H](C)NC)C1CCCCC1)C(c1ccccc1)c1ccccc1)C(c1ccccc1)c1ccccc1)C1CCCCC1 (I: H-[NMeA][Chg]P[Dip] / II: H-[NMeA][Chg]P[Dip]; linker I:C-II:C via Hexamethylenediamine)
Population Apoptotic (%) [1]: 29% and 33%
Population Fragmented Nuclei (%) [1]: 14% and 9%
Population Healthy Nuclei (%) [1]: 64% and 70%
Population Hoechst High Intensity Objects (%) [1]: 0%
Population Membrane Permeable-Phenotype (%) [1]: 5% and 3%
Population Mitochondria Different-Phenotype (%) [1]: 0% and 3%
Population Mitotic Cells (%) [1]: 70% and 66%
Population Normal (%) [1]: 100%
Population Pyknosed Nuclei (%) [1]: 21% and 20%
Population Tubulin-Different-Phenotype (%) [1]: 18% and 9%
Total Cell Count [1]: 205 and 174
Population Apoptotic (%) [2]: 43% and 60%
Population Fragmented Nuclei (%) [2]: 15% and 11%
Population Healthy Nuclei (%) [2]: 55%
Population Hoechst High Intensity Objects (%) [2]: 0%
Population Membrane Permeable-Phenotype (%) [2]: 4% and 3%
Population Mitochondria Different-Phenotype (%) [2]: 6% and 15%
Population Mitotic Cells (%) [2]: 56% and 39%
Population Normal (%) [2]: 100% and 99%
Population Pyknosed Nuclei (%) [2]: 29% and 33%
Population Tubulin-Different-Phenotype (%) [2]: 59% and 55%
Total Cell Count [2]: 210 and 251
Population Apoptotic (%) [3]: 43% and 45%
Population Fragmented Nuclei (%) [3]: 9% and 10%
Population Healthy Nuclei (%) [3]: 68% and 66%
Population Hoechst High Intensity Objects (%) [3]: 0%
Population Membrane Permeable-Phenotype (%) [3]: 5% and 4%
Population Mitochondria Different-Phenotype (%) [3]: 4% and 2%
Population Mitotic Cells (%) [3]: 56% and 55%
Population Normal (%) [3]: 100% and 99%
Population Pyknosed Nuclei (%) [3]: 21% and 22%
Population Tubulin-Different-Phenotype (%) [3]: 24% and 16%
Total Cell Count [3]: 203 and 176
Population Apoptotic (%) [4]: 72% and 60%
Population Fragmented Nuclei (%) [4]: 22% and 20%
Population Healthy Nuclei (%) [4]: 48% and 60%
Population Hoechst High Intensity Objects (%) [4]: 0%
Population Membrane Permeable-Phenotype (%) [4]: 9% and 11%
Population Mitochondria Different-Phenotype (%) [4]: 36% and 23%
Population Mitotic Cells (%) [4]: 27% and 39%
Population Normal (%) [4]: 100%
Population Pyknosed Nuclei (%) [4]: 29% and 19%
Population Tubulin-Different-Phenotype (%) [4]: 63% and 71%
Total Cell Count [4]: 249 and 210
Population Apoptotic (%) [5]: 52% and 53%
Population Fragmented Nuclei (%) [5]: 16% and 12%
Population Healthy Nuclei (%) [5]: 65% and 73%
Population Hoechst High Intensity Objects (%) [5]: 0%
Population Membrane Permeable-Phenotype (%) [5]: 3% and 5%
Population Mitochondria Different-Phenotype (%) [5]: 3% and 2%
Population Mitotic Cells (%) [5]: 47% and 46%
Population Normal (%) [5]: 100%
Population Pyknosed Nuclei (%) [5]: 17% and 14%
Population Tubulin-Different-Phenotype (%) [5]: 23% and 13%
Total Cell Count [5]: 206 and 194
Population Apoptotic (%) [6]: 83% and 76%
Population Fragmented Nuclei (%) [6]: 35% and 30%
Population Healthy Nuclei (%) [6]: 57%
Population Hoechst High Intensity Objects (%) [6]: 0%
Population Membrane Permeable-Phenotype (%) [6]: 8% and 3%
Population Mitochondria Different-Phenotype (%) [6]: 12% and 20%
Population Mitotic Cells (%) [6]: 16% and 23%
Population Normal (%) [6]: 100% and 99%
Population Pyknosed Nuclei (%) [6]: 6% and 12%
Population Tubulin-Different-Phenotype (%) [6]: 79% and 67%
Total Cell Count [6]: 258 and 314

COC(=O)Nc1nc2c(s1)-c1c(c(-c3cccnc3)nn1-c1ccc(C3(N(C)C)CC3)cc1)CC2.Cl.Cl
Population Apoptotic (%) [1]: 38% and 45%
Population Fragmented Nuclei (%) [1]: 50% and 26%
Population Healthy Nuclei (%) [1]: 40% and 52%
Population Hoechst High Intensity Objects (%) [1]: 0%
Population Membrane Permeable-Phenotype (%) [1]: 5% and 6%
Population Mitochondria Different-Phenotype (%) [1]: 0%
Population Mitotic Cells (%) [1]: 61% and 54%
Population Normal (%) [1]: 99% and 100%
Population Pyknosed Nuclei (%) [1]: 9% and 21%
Population Tubulin-Different-Phenotype (%) [1]: 29% and 31%
Total Cell Count [1]: 378 and 219
Population Apoptotic (%) [2]: 62% and 41%
Population Fragmented Nuclei (%) [2]: 31% and 34%
Population Healthy Nuclei (%) [2]: 55% and 57%
Population Hoechst High Intensity Objects (%) [2]: 0%
Population Membrane Permeable-Phenotype (%) [2]: 13% and 11%
Population Mitochondria Different-Phenotype (%) [2]: 2% and 4%
Population Mitotic Cells (%) [2]: 37% and 58%
Population Normal (%) [2]: 100% and 99%
Population Pyknosed Nuclei (%) [2]: 12% and 8%
Population Tubulin-Different-Phenotype (%) [2]: 63% and 52%
Total Cell Count [2]: 218 and 427
Population Apoptotic (%) [3]: 60% and 87%
Population Fragmented Nuclei (%) [3]: 50% and 24%
Population Healthy Nuclei (%) [3]: 42% and 60%
Population Hoechst High Intensity Objects (%) [3]: 0%
Population Membrane Permeable-Phenotype (%) [3]: 4%
Population Mitochondria Different-Phenotype (%) [3]: 2% and 3%
Population Normal (%) [3]: 99% and 100%
Population Pyknosed Nuclei (%) [3]: 6% and 15%
Population Tubulin-Different-Phenotype (%) [3]: 20% and 31%
Total Cell Count [3]: 350 and 202
Population Apoptotic (%) [4]: 65% and 52%
Population Fragmented Nuclei (%) [4]: 34% and 36%
Population Healthy Nuclei (%) [4]: 55% and 57%
Population Hoechst High Intensity Objects (%) [4]: 0%
Population Membrane Permeable-Phenotype (%) [4]: 11% and 5%
Population Mitochondria Different-Phenotype (%) [4]: 4% and 3%
Population Mitotic Cells (%) [4]: 34% and 48%
Population Normal (%) [4]: 100% and 99%
Population Pyknosed Nuclei (%) [4]: 10% and 5%
Population Tubulin-Different-Phenotype (%) [4]: 53% and 44%
Total Cell Count [4]: 225 and 437
Population Apoptotic (%) [5]: 52% and 74%
Population Fragmented Nuclei (%) [5]: 51% and 29%
Population Healthy Nuclei (%) [5]: 43% and 56%
Population Hoechst High Intensity Objects (%) [5]: 0%
Population Membrane Permeable-Phenotype (%) [5]: 6% and 5%
Population Mitochondria Different-Phenotype (%) [5]: 2% and 0%
Population Mitotic Cells (%) [5]: 47% and 25%
Population Normal (%) [5]: 99% and 100%
Population Pyknosed Nuclei (%) [5]: 5% and 13%
Population Tubulin-Different-Phenotype (%) [5]: 12% and 21%
Total Cell Count [5]: 339 and 195
Population Apoptotic (%) [6]: 57% and 73%
Population Fragmented Nuclei (%) [6]: 38% and 39%
Population Healthy Nuclei (%) [6]: 58% and 53%
Population Hoechst High Intensity Objects (%) [6]: 0%
Population Membrane Permeable-Phenotype (%) [6]: 3% and 0%
Population Mitochondria Different-Phenotype (%) [6]: 3% and 1%
Population Mitotic Cells (%) [6]: 42% and 26%
Population Normal (%) [6]: 100% and 99%
Population Pyknosed Nuclei (%) [6]: 3% and 6%
Population Tubulin-Different-Phenotype (%) [6]: 42% and 17%
Total Cell Count [6]: 223 and 418

Cl.Clc1ccc2nsnc2c1NC1=NCCN1 [TIZANIDINE HYDROCHLORIDE]
Population Apoptotic (%) [1]: 50% and 48%
Population Fragmented Nuclei (%) [1]: 10%
Population Healthy Nuclei (%) [1]: 62%
Population Hoechst High Intensity Objects (%) [1]: 0%
Population Membrane Permeable-Phenotype (%) [1]: 4% and 7%
Population Mitochondria Different-Phenotype (%) [1]: 0%
Population Mitotic Cells (%) [1]: 49% and 51%
Population Normal (%) [1]: 100%
Population Pyknosed Nuclei (%) [1]: 26% and 27%
Population Tubulin-Different-Phenotype (%) [1]: 10% and 5%
Total Cell Count [1]: 192 and 172
Population Apoptotic (%) [2]: 36%
Population Fragmented Nuclei (%) [2]: 16% and 15%
Population Healthy Nuclei (%) [2]: 68% and 70%
Population Hoechst High Intensity Objects (%) [2]: 0%
Population Membrane Permeable-Phenotype (%) [2]: 5% and 3%
Population Mitochondria Different-Phenotype (%) [2]: 3% and 1%
Population Mitotic Cells (%) [2]: 63%
Population Normal (%) [2]: 100%
Population Pyknosed Nuclei (%) [2]: 15% and 13%
Population Tubulin-Different-Phenotype (%) [2]: 14% and 8%
Total Cell Count [2]: 194 and 264
Population Apoptotic (%) [3]: 67% and 56%
Population Fragmented Nuclei (%) [3]: 9% and 13%
Population Healthy Nuclei (%) [3]: 60% and 57%
Population Hoechst High Intensity Objects (%) [3]: 0%
Population Membrane Permeable-Phenotype (%) [3]: 6%
Population Mitochondria Different-Phenotype (%) [3]: 1% and 0%
Population Mitotic Cells (%) [3]: 32% and 44%
Population Normal (%) [3]: 100%
Population Pyknosed Nuclei (%) [3]: 29% and 28%
Population Tubulin-Different-Phenotype (%) [3]: 14% and 8%
Total Cell Count [3]: 176 and 173
Population Apoptotic (%) [4]: 71% and 45%
Population Fragmented Nuclei (%) [4]: 12% and 14%
Population Healthy Nuclei (%) [4]: 71% and 72%
Population Hoechst High Intensity Objects (%) [4]: 0%
Population Membrane Permeable-Phenotype (%) [4]: 6% and 4%
Population Mitochondria Different-Phenotype (%) [4]: 3% and 1%
Population Mitotic Cells (%) [4]: 28% and 54%
Population Normal (%) [4]: 100% and 99%
Population Pyknosed Nuclei (%) [4]: 15% and 12%
Population Tubulin-Different-Phenotype (%) [4]: 12% and 8%
Total Cell Count [4]: 182 and 271
Population Apoptotic (%) [5]: 68% and 59%
Population Fragmented Nuclei (%) [5]: 11% and 15%
Population Healthy Nuclei (%) [5]: 71% and 63%
Population Hoechst High Intensity Objects (%) [5]: 0%
Population Membrane Permeable-Phenotype (%) [5]: 6% and 11%
Population Mitochondria Different-Phenotype (%) [5]: 0%
Population Mitotic Cells (%) [5]: 31% and 40%
Population Normal (%) [5]: 100% and 99%
Population Pyknosed Nuclei (%) [5]: 17% and 20%
Population Tubulin-Different-Phenotype (%) [5]: 12% and 3%
Total Cell Count [5]: 186 and 203
Population Apoptotic (%) [6]: 72% and 60%
Population Fragmented Nuclei (%) [6]: 13% and 12%
Population Healthy Nuclei (%) [6]: 70% and 78%
Population Hoechst High Intensity Objects (%) [6]: 0%
Population Membrane Permeable-Phenotype (%) [6]: 5% and 2%
Population Mitochondria Different-Phenotype (%) [6]: 0%
Population Mitotic Cells (%) [6]: 27% and 39%
Population Normal (%) [6]: 100% and 99%
Population Pyknosed Nuclei (%) [6]: 15% and 8%
Population Tubulin-Different-Phenotype (%) [6]: 8% and 2%
Total Cell Count [6]: 193 and 260
